{
  "source": "paper PMC11187553",
  "about": "(RSC Medicinal Chemistry, 2024)",
  "key": {"[1]": {"test_system": "SH-SY5Y cells", "assay": "Cytotoxic effects in SH-SY5Y cells", "assay_type": "cell-based, human", "settings": "for cytotoxicity (in words): 0.1-100 μM, 24, 48 or 72 h"}, "[2]": {"target": "T1, HDAC6 (Homo sapiens, UniProt Q9UBN7)", "T1 sequence (Q9UBN7 1-1215)": "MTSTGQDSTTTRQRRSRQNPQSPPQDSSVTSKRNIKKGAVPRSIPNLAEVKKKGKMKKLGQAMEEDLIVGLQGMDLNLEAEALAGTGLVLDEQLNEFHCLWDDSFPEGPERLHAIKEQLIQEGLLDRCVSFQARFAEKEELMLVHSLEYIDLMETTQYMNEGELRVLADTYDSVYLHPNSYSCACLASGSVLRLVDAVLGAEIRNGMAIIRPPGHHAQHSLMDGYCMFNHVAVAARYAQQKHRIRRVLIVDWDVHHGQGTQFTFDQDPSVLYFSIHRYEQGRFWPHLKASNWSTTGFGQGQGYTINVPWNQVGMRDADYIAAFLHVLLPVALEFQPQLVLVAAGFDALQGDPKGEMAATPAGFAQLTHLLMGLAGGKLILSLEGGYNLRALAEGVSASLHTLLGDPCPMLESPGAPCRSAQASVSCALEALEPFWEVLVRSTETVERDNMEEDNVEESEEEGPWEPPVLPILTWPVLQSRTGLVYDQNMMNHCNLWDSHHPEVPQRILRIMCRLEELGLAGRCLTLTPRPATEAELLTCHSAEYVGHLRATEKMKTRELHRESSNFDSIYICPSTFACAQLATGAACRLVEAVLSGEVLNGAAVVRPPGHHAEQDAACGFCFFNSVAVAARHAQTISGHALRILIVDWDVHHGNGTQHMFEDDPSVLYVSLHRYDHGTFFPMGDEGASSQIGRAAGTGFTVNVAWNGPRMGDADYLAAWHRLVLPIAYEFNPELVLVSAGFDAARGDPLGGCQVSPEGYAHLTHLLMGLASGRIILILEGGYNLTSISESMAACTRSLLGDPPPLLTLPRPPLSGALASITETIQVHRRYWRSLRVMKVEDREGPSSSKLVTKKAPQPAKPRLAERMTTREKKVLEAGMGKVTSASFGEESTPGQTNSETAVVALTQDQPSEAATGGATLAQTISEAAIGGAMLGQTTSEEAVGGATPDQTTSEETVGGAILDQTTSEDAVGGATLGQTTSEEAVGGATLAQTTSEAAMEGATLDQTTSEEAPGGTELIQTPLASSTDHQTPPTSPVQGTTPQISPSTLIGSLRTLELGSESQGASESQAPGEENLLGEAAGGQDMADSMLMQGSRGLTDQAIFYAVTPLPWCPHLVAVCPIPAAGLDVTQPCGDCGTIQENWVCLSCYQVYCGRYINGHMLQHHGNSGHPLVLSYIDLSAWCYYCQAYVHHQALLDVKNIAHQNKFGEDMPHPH", "assay": "HDAC inhibition in vitro assay", "assay_type": "biochemical", "settings": "from IC50 values of Table 2"}, "[3]": {"test_system": "reactive oxygen species (ROS) in SH-SY5Y cells", "assay": "ROS determination with DCFDA probe in SH-SY5Y cells", "assay_type": "cell-based, human", "settings": "for protective effect against TBH-induced oxidative stress: 2 μM 24 h pre-treatment, 100 μM tert-butyl hydroperoxide 30 min; for effect on endogenous ROS (oxidative stress) vs control: 2 μM, 24 h, DCFDA", "in_short": "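SH-SY5Y cells (1 × 10^4/well) were left 24 h to adhere, then given vehicle or 2 μM test compound for 24 h. After washing, cells were loaded with 10 μM DCFDA in DMEM for 30 min. Oxidative stress was then induced with 100 μM tert-butyl hydroperoxide in PBS for 30 min. Fluorescence (485/535 nm) was normalised to Lowry protein; experiments were done in triplicate.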"}, "[4]": {"test_system": "SH-SY5Y cells", "assay": "Protection of SH-SY5Y cells from H2O2 cytotoxicity", "assay_type": "cell-based, human", "settings": "pre-treatment at all concentrations (1-50 μM), 24 h"}, "[5]": {"test_system": "HepG2 cells", "assay": "Cytotoxicity in human hepatoma cell line HepG2", "assay_type": "cell-based", "settings": "24 h incubation at 1-100 μM, MTT", "in_short": "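HepG2 cells were grown in MEM with 10% FBS, penicillin and streptomycin, then seeded at 1.5 × 10^4 cells/well. After 24 h they received test compound ([…]) in complete medium or vehicle for 24 h. MTT (0.2 mg mL−1 in PBS) was added for 2 h at 37 °C, formazan was dissolved in DMSO, and A570 was read. Results are % live cells versus vehicle, mean ± SD, n = 4.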"}, "[6]": {"test_system": "neural progenitor cells (neurospheres)", "assay": "Neurospheres proliferation", "assay_type": "cell-based, Mus musculus", "settings": "7 DIV", "in_short": "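NPCs from the subventricular zone of 8-month-old male C57BL/6N mice were Accutase-dissociated and plated as single cells (5 × 10^3/well) in suspension. Medium was DMEM-F12 with glutamine, insulin, 20 ng ml−1 EGF, 20 ng ml−1 FGF2, N2 and B27. Test compound (2.5–50 μM) or DMSO was present for 7 DIV. Brightfield live-cell images were taken daily; only aggregates over 400 μm2 were analysed.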"}, "[7]": {"test_system": "neural progenitor cells (neurospheres)", "assay": "Neurospheres differentiation analysis", "assay_type": "cell-based, Mus musculus", "settings": "2.5 and 5 μM, 7 DIV", "in_short": "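Neurospheres came from subventricular-zone NPCs of 8-month-old male C57BL/6N mice. Thirty spheres were plated on Matrigel-coated coverslips in complete DMEM F-12 with test compound or DMSO for 7 DIV. Cells were fixed in 4% PFA, permeabilised with Triton, blocked in goat serum, and stained overnight at 4 °C for DCX, GFAP, Olig2 and Nestin. Confocal z-stacks gave marker intensity/DAPI intensity; mean ± SD of 3 fields per condition.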"}, "[8]": {"test_system": "SH-SY5Y cells", "assay": "SH-SY5Y viability after sulforaphane", "assay_type": "cell-based, human", "settings": "data not shown"}, "[9]": {"test_system": "histones H2/H3 lysine acetylation", "assay": "Western blot of lysine acetylation of histones H2/H3 in SH-SY5Y cells", "assay_type": "cell-based, human", "settings": "5 μM, 6 h", "in_short": "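SH-SY5Y cells were seeded at 20 × 10^4 cells/cm2 and grown 48 h, then given 5 μM test compound or vehicle for 6 h. Cells were washed in 10 mM sodium butyrate/PBS, nuclei isolated, and histones acid-extracted (0.4 N H2SO4, 4 °C, 1 h) and precipitated in acetone. Samples ran on 15% gels and were blotted to nitrocellulose with anti-acetyl-lysine antibody. Densitometry was normalised to H1.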"}, "[10]": {"test_system": "SH-SY5Y cells", "assay": "Analysis of cell cycle in SH-SY5Y cells", "assay_type": "cell-based, human", "settings": "72 h", "in_short": "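SH-SY5Y cells were grown in DMEM with 10% FBS and antibiotics at 37 °C in 5% CO2. After 72 h with test compound, cells were collected, fixed in 70% ice-cold ethanol and stained with a propidium iodide cell-cycle reagent for 30 min in the dark at room temperature. Cell-cycle distribution was read by flow cytometry.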"}, "[11]": {"test_system": "SH-SY5Y cells", "assay": "SH-SY5Y viability after NAC pre-treatment and compound 6", "assay_type": "cell-based, human", "settings": "NAC 2 mM 1 h, then compound 10 μM 24 h"}},
  "note": "Entries after “also recorded” stand apart in the source; their conditions may differ.",
  "data": [
    {"smiles": "CC1=C(NCCCCNC(=O)CS)C(=O)c2ccccc2C1=O", "note": "[Compound 8, 2-Mercapto-N-(4-((3-methyl-1,4-dioxo-1,4-dihydronaphthalen-2-yl)amino)butyl)acetamide]", "values": [
      {"measurement": "cytotoxicity (in words)", "setting": "[1]", "result": "nontoxic up to the concentration of 100 μM; also recorded: lowest cytotoxicity"},
      {"measurement": "selectivity between HDAC2 and HDAC6 isoforms", "setting": "[2]", "result": "no selectivity"},
      {"measurement": "protective effect against TBH-induced oxidative stress", "setting": "[3]", "result": "did not show any protective effect"},
      {"measurement": "effect on endogenous ROS (oxidative stress) vs control", "setting": "[3]", "result": "only a tendency to increase ROS production"},
      {"measurement": "rescue of SH-SY5Y cell viability from H2O2", "setting": "[4]", "result": "did not rescue"},
      {"measurement": "toxicity in HepG2 cells (in words)", "setting": "[5]", "result": "no significant toxicity up to 10 μM"},
      {"measurement": "neurospheres number per well vs DMSO control", "setting": "[6]; 2.5 and 5 μM", "result": "significantly increased"},
      {"measurement": "neurospheres size vs DMSO control", "setting": "[6]; 2.5 and 5 μM", "result": "without affecting"},
      {"measurement": "toxicity to neurospheres", "setting": "[6]; higher concentrations 25, 50 μM", "result": "toxic"},
      {"measurement": "DCX+ cells (immature neurons marker) vs DMSO control", "setting": "[7]", "result": "significantly increased"},
      {"measurement": "GFAP expression (astrocytes marker) vs DMSO control", "setting": "[7]", "result": "without affecting"},
      {"measurement": "Nestin+ cells (NPCs marker) vs DMSO control", "setting": "[7]", "result": "decreased"},
      {"measurement": "Olig2 expression (OPCs marker) vs DMSO control", "setting": "[7]", "result": "without affecting"},
      {"measurement": "protective activity in H2O2-stressed cells after sulforaphane treatment", "setting": "[8]; SFN (NQO1 inducer)", "result": "no increase in the protective activity"}
    ]},
    {"smiles": "O=C(CS)NCCCCNC1=CC(=O)c2ccccc2C1=O", "note": "[Compound 7, N-(4-((1,4-Dioxo-1,4-dihydronaphthalen-2-yl)amino)butyl)-2-mercaptoacetamide]", "values": [
      {"measurement": "cytotoxicity (in words)", "setting": "[1]", "result": "lowest cytotoxicity"}
    ]},
    {"smiles": "CC1=C(NCc2ccc(C(=O)Nc3ccccc3N)cc2)C(=O)c2ccccc2C1=O", "note": "[Compound 6, N-(2-Aminophenyl)-4-(((3-methyl-1,4-dioxo-1,4-dihydronaphthalen-2-yl)amino)methyl)benzamide]", "values": [
      {"measurement": "acetylation of histone H2/H3 lysines", "setting": "[9]", "result": "massive hyperacetylation"},
      {"measurement": "protective effect against TBH-induced oxidative stress", "setting": "[3]", "result": "did not show any protective effect"},
      {"measurement": "effect on endogenous ROS (oxidative stress) vs control", "setting": "[3]", "result": "significant induction of oxidative stress"},
      {"measurement": "cell-cycle block in G0/G1, S or G2/M (cytostatic effect)", "setting": "[10]", "result": "no cell-cycle block"},
      {"measurement": "mitigation of cytotoxic effect by NAC pre-treatment", "setting": "[11]", "result": "not mitigated"},
      {"measurement": "change of toxic activity in cells pretreated with sulforaphane", "setting": "[8]; SFN pre-treatment", "result": "did not observe any change in the toxic activity"}
    ]},
    {"smiles": "Nc1ccccc1NC(=O)c1ccc(CNC2=CC(=O)c3ccccc3C2=O)cc1", "note": "[Compound 5, N-(2-Aminophenyl)-4-(((1,4-dioxo-1,4-dihydronaphthalen-2-yl)amino)methyl)benzamide]", "values": [
      {"measurement": "cytotoxicity (in words)", "setting": "[1]", "result": "comparable to that of vorinostat"}
    ]},
    {"smiles": "CC1=C(NCCCCCC(=O)NO)C(=O)c2ccccc2C1=O", "note": "[Compound 2, N-Hydroxy-6-((3-methyl-1,4-dioxo-1,4-dihydronaphthalen-2-yl)amino)hexanamide]", "values": [
      {"measurement": "IC50", "setting": "[1]; Homo sapiens, 24 h, read-out: IC50 (μM) ± SEM 24 h", "result": "> 100", "unit": "µM"}
    ]}
  ]
}
